bCat KO growth: primary screen for growth suppressors in beta-catenin knockout HCT116 cells (colon tumor, human) | 140,000 tested, 1.5% active | HCT116 beta-catenin knockout viability, CellTiter-Glo, 60 h; hits give low values | viability, % at 10 µM | AID 818, 2007;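 active means viability at or under a set limit, the compound median less 4 SD, cut at about 6% in these data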;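 further: 0% = Hyamine 1622 control at 20 µM and 100% = untreated cell control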
Lung fibro prol: antiproliferative effect on LL 47 fibroblasts – human, LL 47 cells, CellTiter-Glo luminescence, primary screen; LL 47 human lung fibroblast viability, ATP luminescence; hits give low values; viability, % at 10 µM; 85,000 tested, 1.1% active;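 active means viability at or below 50% in the single dose screen; inactive means viability above 50%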;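 further: compound exposure lasted 72 h before the ATP readout; 100% = median luminescence of untreated cell-only wells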
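Test system: LL 47 human lung fibroblasts / Quantity: 1,150 cells in each well / Medium: IMEM growth medium with 15% fetal bovine serum / Incubation: 72 h compound exposure at 37 °C after overnight plating / Detection: CellTiter-Glo luminescence measuring cellular ATP / Read-out: % viability versus median cells-only luminescence / Benchmarks: cell-only wells, no compound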
HUVEC inhibit: inhibitors of HUVEC proliferation, primary screen, cell-based, 384-well. CellTiter-Glo luminescence, 72 h; hits give low values. 86,000 tested, 1.1% active. AID 648, 2007. viability, % at 10 µM (by protocol);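 active means viability at or below 30%; inactive means viability above 30%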;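 further: 100% = median luminescence of DMSO-only cell control wells on each plate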
HCT116 PTEN-null: growth suppression of PTEN-null HCT116, primary screen, cell-based, CellTiter-Glo | viability, % at 10 µM | 140,000 tested, 1.2% active | HCT116 PTEN-null viability, 60 h; hits give low values;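 active means viability at or below a set limit, 4 SD under the median of all tested compounds, cut at about 3.7% in these data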;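 further: PTEN knockout HCT116 line with beta catenin targeted HCT116 as companion control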
H69AR growth 86K: proliferation blockers of H69AR lung cancer cells, primary screen, cell-based, human, 86K library. H69AR lung tumor viability, ATP luminescence, 72 h; hits give low values. viability, % at 10 µM. 85,000 tested, 6% active;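 active means viability at or below 40%; inactive means viability above 40%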;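 further: multidrug resistant small cell line overexpressing MRP-1 efflux transporter; 100% = mean luminescence of untreated control wells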
* marks the source's active call; other numbers are inactive results; x = no result given. The entries come from a sample that favours hits as a whole.

SMILES	bCat KO growth	Lung fibro prol	HUVEC inhibit	HCT116 PTEN-null	H69AR growth 86K
O=C(O)c1ccc2c(=O)n3c(nc2c1)/C(=C/c1cccc(Cl)c1Cl)CCCC3	108	x	x	115	x
C=CCn1c(C)cc(C(=O)CSc2nnc3c(Cl)cc(Cl)cn23)c1C	98	101	98	101	68
CCCn1cnc2c(c1=O)c1nc3ccccc3nc1n2Cc1ccccc1OC	112	x	x	112	x
COc1ccc(CCCC(=O)NCc2ccccc2)cc1C	32	x	x	29	x
COc1ccc(/C=C2\CN(Cc3ccccc3)C/C(=C\c3ccc(OC)cc3)C2=O)cc1	1.7*	x	x	1.6*	x
Cc1c(C=O)cnn1CCC(=O)O	x	104	92	x	97
Nc1c(C(=O)NCC2CCCO2)c2nc3ccccc3nc2n1-c1ccccc1 (stereo unspecified)	49	74	79	56	21*
O=C(NC(Nc1ncc(S(=O)(=O)c2ccc([N+](=O)[O-])cc2)s1)(C(F)(F)F)C(F)(F)F)c1ccc(Cl)cc1	2.6*	x	x	3.1*	x
CC(O)CN=c1cc(-c2ccccc2)oc2ccc(Cl)cc12 (stereo unspecified)	5.7*	69	78	5	29*
CC(C)(C)N1CC(c2nc3ccccc3n2Cc2ccccc2)CC1=O (stereo unspecified)	88	83	96	86	38*
O=C1CC(N(CCc2ccccc2)C(=S)Nc2ccccc2)C(=O)N1c1ccc(Br)cc1 (stereo unspecified)	1.9*	x	x	2.8*	x
COc1ccc(C2C3=C(Nc4ncnn42)c2ccccc2CCC3)cc1 (stereo unspecified)	93	97	96	82	86
Cc1cccc(OCC(=O)Nc2cc(C)c(C)cc2O)c1	89	105	89	100	84
Cc1ccc(C(=O)c2c(C)oc3c2C(=O)C(=O)c2ccccc2-3)cc1	0.8*	2.1*	57	1.1*	1.0*
COc1ccc(/C=C2\CCc3ccccc3C2=O)cc1Cn1nc(C)cc1C	17	80	87	12	15*
O=c1c2ccc([N+](=O)[O-])c3cccc(c32)c2nc3ccccc3n12	12	x	x	5	x
C=CCc1cccc(/C=N/NC(=O)CCCNc2ccc(C)cc2)c1O	57	x	x	52	x
CN(Cc1ccc(O)cc1)C1CCCCC1	85	x	101	97	30*
Cc1ccccc1OCC(=O)O/N=C(\N)Cc1ccc(Cl)cc1	81	109	99	98	104
Cc1ccc(CN2CC(C(=O)Nc3cccc(S(=O)(=O)N4CCCCC4)c3)CC2=O)cc1 (stereo unspecified)	81	x	x	81	x
O=C(Nc1ccc(-c2nc3ccccc3[nH]2)cc1)c1cccc(N2C(=O)CCC2=O)c1	90	x	x	98	x
C/C(=N\NC(=O)COc1ccc(C(C)(C)C)cc1)c1ccc(N2CCOCC2)cc1	85	x	x	92	x
CCOc1cc2[nH]c(=O)n(CC3CCC(C(=O)NC4CCCCC4)CC3)c(=O)c2cc1OCC (stereo unspecified)	x	100	30*	x	90
COc1ccc(CNC(=O)C(c2ccc(C)o2)N(C(=O)c2csnn2)c2ccc(C(C)C)cc2)cc1 (stereo unspecified)	25	99	107	19	38*
CCOc1nc(NC(=O)NS(=O)(=O)c2cccc(Cl)c2)nc(-c2ccccc2)n1	100	x	x	104	x
SMILES	bCat KO growth	Lung fibro prol	HUVEC inhibit	HCT116 PTEN-null	H69AR growth 86K
CC(NC(=O)Cc1ccccc1)c1cc2c(cc1Br)OCCCO2 (stereo unspecified)	92	x	x	91	x
O=C(CSc1nnc(-c2ccncc2)n1-c1ccc(F)cc1)NNC(=O)c1cccc(O)c1	101	x	x	100	x
CC(C)CCn1c(N)c(S(=O)(=O)c2cccs2)c2nc3ccccc3nc21	30	84	74	22	40*
Fc1ccc(-c2cc(C(F)(F)F)nc(NCc3cccs3)n2)cc1	72	x	x	76	x
COc1cccc2c(C)nc(Nc3nc(CSc4nnc(C)s4)cc(=O)[nH]3)nc12	69	x	46	71	60
CC(OC(=O)CNC(=O)c1ccccc1F)C(=O)Nc1nc(-c2ccccc2)cs1 (stereo unspecified)	88	x	x	105	x
COc1ccc(C(=O)Cn2c(Br)nc3c2c(=O)n(C)c(=O)n3C)cc1OC	98	101	109	104	69
Cc1c(/C=C(\C#N)c2nn(-c3ccccc3)c(N)c2C#N)c2ccccc2n1Cc1ccc(F)cc1	59	65	36	57	9.6*
O=C(Nc1cccc(Cl)c1)Nc1cccc(Cl)c1	86	95	82	70	85
CCC(=O)/C=C1/Sc2ccc(OC)cc2N1CC	67	94	87	78	75

Screening results (PubChem)
